In ChEMBL document CHEMBL3994637, “Broad spectrum anti-infective properties of benzisothiazolones and the parallels in their anti-bacterial and anti-fungal effects” (Bioorg Med Chem Lett, 2017):
Converted amounts (≈) assume the structure as drawn.

Legend:
Type in all cases: functional
[1] = system: Staphylococcus aureus; assay: Antibacterial activity against Staphylococcus aureus ATCC 25923 by broth microdilution method
[2] = system: Staphylococcus aureus; assay: Antibacterial activity against methicillin-resistant Staphylococcus aureus ATCC 700699 by broth microdilution method; conditions: Mu50
[3] = system: Staphylococcus aureus; assay: Antibacterial activity against Staphylococcus aureus ATCC 29213 by broth microdilution method
[4] = system: Escherichia coli; assay: Antibacterial activity against Escherichia coli ATCC 9637 by broth microdilution method; conditions: W
Method in brief: (§1)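 Bacteria were tested by the NCCLS method in Mueller Hinton broth, with gentamicin and norfloxacin as reference drugs.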

[5] = system: Pseudomonas aeruginosa; assay: Antibacterial activity against Pseudomonas aeruginosa ATCC BAA-427 by broth microdilution method; method in brief: as §1
[6] = system: Klebsiella pneumoniae; assay: Antibacterial activity against Klebsiella pneumoniae ATCC 27736 by broth microdilution method; method in brief: as §1
[7] = system: Candida albicans; assay: Anti-fungal activity against Candida albicans after 48 hrs by broth microdilution method
[8] = system: Cryptococcus neoformans; assay: Anti-fungal activity against Cryptococcus neoformans after 48 hrs by broth microdilution method
[9] = system: Sporothrix schenckii; assay: Anti-fungal activity against Sporothrix schenckii after 48 hrs by broth microdilution method
[10] = system: Trichophyton mentagrophytes; assay: Anti-fungal activity against Trichophyton mentagrophytes after 48 hrs by broth microdilution method
[11] = system: Aspergillus fumigatus; assay: Anti-fungal activity against Aspergillus fumigatus after 48 hrs by broth microdilution method
[12] = system: Candida parapsilosis; assay: Anti-fungal activity against Candida parapsilosis ATCC 22019 after 48 hrs by broth microdilution method; conditions: Lodderomyces parapsilosis, ATCC 22019, 48 h
[13] = system: Plasmodium falciparum; assay: Antimalarial activity against chloroquine-sensitive Plasmodium falciparum 3D7 after 72 hrs by SYBR Green-1 staining based fluorescence assay; conditions: 3D7, 72 h

Compound	IC50 [1] [mg/L]	MIC [1] [mg/L]	IC50 [2] [mg/L]	MIC [2] [mg/L]	IC50 [3] [mg/L]	MIC [3] [mg/L]	IC50 [4] [mg/L]	MIC [4] [mg/L]	IC50 [5] [mg/L]	MIC [5] [mg/L]	IC50 [6] [mg/L]	MIC [6] [mg/L]	MIC [7] [mg/L]	MIC [8] [mg/L]	MIC [9] [mg/L]	MIC [10] [mg/L]	MIC [11] [mg/L]	IC50 [12] [mg/L]	MIC [12] [mg/L]	IC50 [13] [µM]	further results
CC(C)Cn1sc2ccccc2c1=O	10.6 (≈ 51.1 µM)	15.4 (≈ 74.3 µM)	4.7 (≈ 22.7 µM)	5.2 (≈ 25.1 µM)	6.3 (≈ 30.4 µM)	9.8 (≈ 47.3 µM)	> 50	> 50	> 50	> 50	> 50	> 50	0.6 (≈ 2.89 µM)	0.4 (≈ 1.93 µM)	1.4 (≈ 6.75 µM)	> 50	2.6 (≈ 12.5 µM)	1 (≈ 4.82 µM)	1.1 (≈ 5.31 µM)	> 2	IC50 [10]: > 50 mg/L; IC50 [11]: 1.3 mg/L (≈ 6.27 µM)
CC(Cn1sc2ccccc2c1=O)n1sc2ccccc2c1=O (centres undefined)	6.1 (≈ 17.8 µM)	12.4 (≈ 36.2 µM)	1.5 (≈ 4.38 µM)	2.6 (≈ 7.59 µM)	2 (≈ 5.84 µM)	4.1 (≈ 12 µM)	> 50	> 50	> 50	> 50	> 50	> 50	3.1 (≈ 9.05 µM)	1.67 (≈ 4.88 µM)	6.6 (≈ 19.3 µM)	4.3 (≈ 12.6 µM)	12.5 (≈ 36.5 µM)	> 50	> 50	> 2	IC50 [7]: 2.2 mg/L (≈ 6.42 µM); IC50 [8]: 1.61 mg/L (≈ 4.7 µM); IC50 [9]: 3.7 mg/L (≈ 10.8 µM)
O=c1c2ccccc2sn1-c1ccccc1-n1sc2ccccc2c1=O	10 (≈ 26.6 µM)	18 (≈ 47.8 µM)	4.7 (≈ 12.5 µM)	10.2 (≈ 27.1 µM)	6.3 (≈ 16.7 µM)	6.5 (≈ 17.3 µM)	> 50	> 50	> 50	> 50	> 50	> 50	25 (≈ 66.4 µM)	14.4 (≈ 38.3 µM)	> 50	13.6 (≈ 36.1 µM)	> 50	15.2 (≈ 40.4 µM)	17.1 (≈ 45.4 µM)	> 2	IC50 [7]: 14.2 mg/L (≈ 37.7 µM); IC50 [8]: 13.7 mg/L (≈ 36.4 µM); IC50 [9]: > 50 mg/L; IC50 [10]: 12.5 mg/L (≈ 33.2 µM); IC50 [11]: > 50 mg/L
COC(=O)[C@H](C)NC(=O)[C@H](C)n1sc2ccccc2c1=O	3.6 (≈ 11.7 µM)	7.5 (≈ 24.3 µM)	3.6 (≈ 11.7 µM)	7.5 (≈ 24.3 µM)	3.5 (≈ 11.4 µM)	5.6 (≈ 18.2 µM)	> 50	> 50	> 50	> 50	> 50	> 50	> 50	> 50	> 50	> 50	> 50	> 50	> 50	> 2	IC50 [7]: > 50 mg/L; IC50 [8]: > 50 mg/L; IC50 [9]: > 50 mg/L; IC50 [10]: > 50 mg/L; IC50 [11]: > 50 mg/L
COC(=O)[C@H](CC(C)C)n1sc2ccccc2c1=O	2.1 (≈ 7.52 µM)	3.5 (≈ 12.5 µM)	2.1 (≈ 7.52 µM)	3.5 (≈ 12.5 µM)	2.7 (≈ 9.66 µM)	6.9 (≈ 24.7 µM)	> 50	> 50	> 50	> 50	> 50	> 50	1.9 (≈ 6.8 µM)	10.5 (≈ 37.6 µM)	20.4 (≈ 73 µM)	11.4 (≈ 40.8 µM)	> 50	2.4 (≈ 8.59 µM)	4.9 (≈ 17.5 µM)	> 2	IC50 [7]: 1.5 mg/L (≈ 5.37 µM); IC50 [8]: 8.6 mg/L (≈ 30.8 µM); IC50 [9]: 2.9 mg/L (≈ 10.4 µM); IC50 [10]: 6.2 mg/L (≈ 22.2 µM)
COC(=O)[C@H](C(C)C)n1sc2ccccc2c1=O	2.4 (≈ 9.05 µM)	2.9 (≈ 10.9 µM)	0.82 (≈ 3.09 µM)	0.97 (≈ 3.66 µM)	2.6 (≈ 9.8 µM)	4.6 (≈ 17.3 µM)	> 50	> 50	> 50	> 50	> 50	> 50	2.3 (≈ 8.67 µM)	4.5 (≈ 17 µM)	11.9 (≈ 44.8 µM)	2.4 (≈ 9.05 µM)	12.5 (≈ 47.1 µM)	1.6 (≈ 6.03 µM)	3.1 (≈ 11.7 µM)	> 2	IC50 [7]: 1.2 mg/L (≈ 4.52 µM); IC50 [8]: 2.5 mg/L (≈ 9.42 µM); IC50 [9]: 2.5 mg/L (≈ 9.42 µM); IC50 [10]: 1.7 mg/L (≈ 6.41 µM)
O=c1c2ccccc2sn1C1CCCCC1	6.8 (≈ 29.1 µM)	9.8 (≈ 42 µM)	1 (≈ 4.29 µM)	2.5 (≈ 10.7 µM)	4.6 (≈ 19.7 µM)	7.1 (≈ 30.4 µM)	> 50	> 50	> 50	> 50	> 50	> 50	0.5 (≈ 2.14 µM)	1.3 (≈ 5.57 µM)	0.6 (≈ 2.57 µM)	1 (≈ 4.29 µM)	3.7 (≈ 15.9 µM)	0.7 (≈ 3 µM)	0.9 (≈ 3.86 µM)	> 2	IC50 [8]: 1 mg/L (≈ 4.29 µM); IC50 [9]: 0.4 mg/L (≈ 1.71 µM); IC50 [10]: 0.7 mg/L (≈ 3 µM); IC50 [11]: 0.4 mg/L (≈ 1.71 µM)
CCn1cc(C(=O)O)c(=O)c2cc(F)c(N3CCNCC3)cc21 [NORFLOXACIN]		0.39 (≈ 1.22 µM)		> 50		0.78 (≈ 2.44 µM)		0.39 (≈ 1.22 µM)		> 50		0.78 (≈ 2.44 µM)									
GENTAMICIN		6.25		> 50		0.78		6.25		> 50		0.78									
